Source: ChEMBL document CHEMBL4385611, “Difluoromethylene at the γ-Lactam α-Position Improves 11-Deoxy-8-aza-PGE1 Series EP4 Receptor Binding and Activity: 11-Deoxy-10,10-difluoro-8-aza-PGE1 Analog (KMN-159) as a Potent EP4 Agonist” (J Med Chem, 2019)

Experiments:
[1] = Efflux ratio of apparent permeability across basolateral to apical over apical to basolateral side in MDCK-MDR1 cells; type: ADME, cell-based, Canis lupus familiaris; conditions: dog
[2] = Chemical stability of the compound assessed as drug recovery under Co-60 gamma irradiation condition; type: physicochemical
Outline: (§1)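 Compound solution in PBS, pH 7.4, held at 4 °C, tested as plain aqueous solution and after autoclaving. A separate sample was exposed to Co-60 gamma irradiation. Read-out is percent of compound recovered.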

[3] = Apparent permeability across apical to basolateral side in MDCK-MDR1 cells assessed as drug recovery; type: ADME, cell-based, Canis lupus familiaris; conditions: dog, read-out: Drug recovery
[4] = Apparent permeability across basolateral to apical side in MDCK-MDR1 cells assessed as drug recovery; type: ADME, cell-based, Canis lupus familiaris; conditions: dog, read-out: Drug recovery
[5] = Chemical stability in PBS buffer at pH 7.4 assessed as compound recovery at 4 degC under autoclave condition; type: physicochemical; outline: as §1
[6] = Chemical stability in PBS buffer at pH 7.4 assessed as compound recovery at 4 degC; type: physicochemical; outline: as §1
[7] = biological target: Prostaglandin E2 receptor EP2 subtype (Homo sapiens, UniProt P43116); test: Agonist activity at human EP2 receptor expressed in HEK293T/17 cells assessed as increase in GalphaS-mediated CREB activation at 10 uM measured after 6 to 24 hrs by SEAP reporter gene-based chemiluminescence assay relative to control; type: functional, cell-based
Chain of Prostaglandin E2 receptor EP2 subtype (P43116 whole entry): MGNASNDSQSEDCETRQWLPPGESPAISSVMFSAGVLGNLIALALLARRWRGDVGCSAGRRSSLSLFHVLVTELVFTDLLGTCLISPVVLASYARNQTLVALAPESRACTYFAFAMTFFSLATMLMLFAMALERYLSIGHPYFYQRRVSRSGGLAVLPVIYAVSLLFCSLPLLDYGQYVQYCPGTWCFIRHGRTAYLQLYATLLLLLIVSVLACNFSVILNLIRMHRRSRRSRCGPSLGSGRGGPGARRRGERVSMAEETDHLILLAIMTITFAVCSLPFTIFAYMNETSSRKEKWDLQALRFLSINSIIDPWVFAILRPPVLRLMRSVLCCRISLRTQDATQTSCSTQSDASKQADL

Structure (SMILES): CCC#CC[C@H](C)[C@H](O)/C=C/[C@H]1CC(F)(F)C(=O)N1CCCCCCC(=O)O
- efflux ratio [1]: 20
- Drug recovery [2]: 95%
- recovery [3]: 84%
- recovery [4]: 93%
- Drug recovery [5]: 100%
- Drug recovery [6]: 100%

Structure (SMILES): CCC#CC[C@H](C)[C@H](O)/C=C/[C@H]1CCC(=O)N1CCCCCCC(=O)O
- Activity [7]: < 50%
